Drawing on the RNAGym collection of RNA variant scans (doi:10.1126/science.aae0568), this text covers yeast fitness for 167 variants.

Fewer inactive variants are shown than the library holds.

Sequences and labels used below:
B1: tRNA (parent)
chain: GUUCCGUUGGCGUAAUGGUAACGCGUCUCCCUCCUAAGGAGAAGACUGCGGGUUCGAGUCCCGUACGGAACG

The variants in this series derive from B1. In words: yeast fitness relative to wild type (ratio to wild type); higher = fitter; tRNA-Arg(CCU), competitive growth, 37 C, YPD. The gist of the method:
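Changes in genotype frequencies gave Darwinian fitness relative to wild type. Frequencies were read by 100-nucleotide paired-end sequencing of gene amplicons before and after pooled Saccharomyces cerevisiae strains, carrying tRNA-Arg(CCU) gene variants at the native locus, were competed in YPD at 37°C for 24 hours in six replicates. A genotype was kept only with ≥ 100 starting reads, and estimates < 0.5 were set to 0.5.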
Consider A43G U47A, for which the yeast fitness amounted to 0.88.

Regarding A20U C34A, the yeast fitness was determined as 0.7.

In the case of C31U A57C C66U, the yeast fitness came to 0.663.

Regarding G23U A36C C46U G50C G67C, the yeast fitness was not above 0.5.

Take C5G G12A C22A U26C C33G U64A G67C: the yeast fitness was not above 0.5.

Consider A21C C24U A37C G39A C49G A69C, for which the yeast fitness was not above 0.5.

Take U2G G25A U53A G63A: the yeast fitness is 0.563.

With U2A U7A U54A, the yeast fitness is not above 0.5.

U2C U47A A70G: the yeast fitness worked out at 1.15.

As for A14U A70G, the yeast fitness was 0.734.

Turning to G44C, the yeast fitness was 0.985.

For U3C C30G A42C, the yeast fitness was not above 0.5.

Turning to G52A G58A C60G, the yeast fitness is not above 0.5.

As to C30U C49A, the yeast fitness stood at 0.547.

As to C5G U16A C33A A43C G50A A57U C60G, the yeast fitness amounted to 0.523.

As for U19C C22G A65U, the yeast fitness amounted to 0.547.

For the variant C30U G44A G48C A70G, the yeast fitness is not above 0.5.

Turning to A15G C27U G58C, the yeast fitness was 0.717.

On to U54C G67A, for which the yeast fitness turned out to be 0.817.

In the case of G6A C33G C34G C61A G67U, the yeast fitness was not above 0.5.

As for A15U A20C, the yeast fitness was 0.646.

As for C61A A70C, the yeast fitness came out at 0.694.

On to A14G A45C G58A, for which the yeast fitness came out at 0.622.

With U13A U59C C66A, the yeast fitness was not above 0.5.

Regarding C5A G48C A57G, the yeast fitness stood at 0.557.

As to G6A A42C U53G G67C, the yeast fitness was not above 0.5.

As for C5U C11G U13C A15U U32A U35G C55A C61G, the yeast fitness is not above 0.5.

As to A14G C29G, the yeast fitness was 0.564.

For C11U C33U A36G G39A G44A C55G U59C, the yeast fitness is not above 0.5.

On to A37C C62A, for which the yeast fitness was determined as 0.874.

In the case of C4G C49U C66U, the yeast fitness was 0.681.

As to U7A C33A A45C G68A, the yeast fitness was not above 0.5.

Take G17C A57G G67A: the yeast fitness turned out to be 0.56.

As to C11A C27G G50A U64G, the yeast fitness is not above 0.5.

With A14U C27U A69G, the yeast fitness was not above 0.5.

Take U13A C31U A40U: the yeast fitness turned out to be 1.04.

Consider A20U G39C, for which the yeast fitness came to 0.81.

On to G23A C33G A69C, for which the yeast fitness is not above 0.5.

For the variant C11U C24G C33G, the yeast fitness was 0.541.

For G18A C55G, the yeast fitness is 0.554.

As for C33U G38A C46U, the yeast fitness stood at 0.562.

For the variant C5G C22U A37G G50C, the yeast fitness was not above 0.5.

Take A21U C24U A57U A65C A69C: the yeast fitness was not above 0.5.

For the variant G52A G56A, the yeast fitness stood at 0.727.

For the variant U3A A14C A21C G41A G44C U47C C49U G56A, the yeast fitness was not above 0.5.

Turning to G10A C11U C22U A57U, the yeast fitness is not above 0.5.

For the variant C5G A36C A42G, the yeast fitness was not above 0.5.

Consider A14G A43U, for which the yeast fitness was determined as 0.803.

Regarding C30G C33G C34U A42U C66U G67C, the yeast fitness is not above 0.5.

Regarding C5G A14C U28A C31A A45U C49A C66U, the yeast fitness is not above 0.5.

Regarding G10A C31U A42G, the yeast fitness is not above 0.5.

As for C49U C55U, the yeast fitness stood at 0.649.

As for G12A G67U, the yeast fitness turned out to be 0.797.

Turning to U3C C55G U64A, the yeast fitness came out at 0.563.

As to U7C A20U C34G A36C C55U A65U, the yeast fitness was not above 0.5.

For the variant A14C A42C U47C, the yeast fitness was not above 0.5.

As to G25C A40G C61G G63A A69U, the yeast fitness was not above 0.5.

Turning to C29U G38C G39A A65G C66A G67A, the yeast fitness was not above 0.5.

As to C5A C33U G39C C55A G67C, the yeast fitness is not above 0.5.

With U8C A45U A65U, the yeast fitness worked out at 0.709.

Take C22G C29G C62U: the yeast fitness was not above 0.5.

On to A65C, for which the yeast fitness is 1.01.

With U2A C5U A42G C46G G56C C61A, the yeast fitness is not above 0.5.

As for C30G A43C C62U, the yeast fitness came out at 0.533.

Take G17C C33G U59G A69U: the yeast fitness was 0.665.

Consider U2C C29U G38C A43U U53G, for which the yeast fitness is not above 0.5.

Regarding U3A G25A G58C C66U, the yeast fitness was 0.596.

For the variant C33G G41A A69C, the yeast fitness was not above 0.5.

C4G G17C C33G U59C: the yeast fitness is not above 0.5.

On to A14C U54A U59C C61G, for which the yeast fitness was not above 0.5.

Regarding G6A G9C G68C, the yeast fitness is not above 0.5.

Take C11A C62G A70U: the yeast fitness was 0.542.

For U7C G68C, the yeast fitness is 0.876.

For C22G C31A A36G C49G G63C A69U, the yeast fitness turned out to be 0.543.

Take G41C A57G: the yeast fitness is 0.883.

C27U G48A C49U: the yeast fitness was 1.01.

As for C5G C49A G63A, the yeast fitness is not above 0.5.

With A20G C30A G48A U64C, the yeast fitness is not above 0.5.

In the case of C5G G17C G63A A65G, the yeast fitness was not above 0.5.

As for A14U A15G C24U C31U C61U, the yeast fitness was not above 0.5.

For the variant G38U C46A, the yeast fitness was found to be 0.783.

With C33A U35A A70C, the yeast fitness is not above 0.5.

Take G10C U64A: the yeast fitness amounted to 0.671.

Turning to G10A A40U, the yeast fitness amounted to 0.683.

A37C U64A: the yeast fitness stood at 0.729.

As for A15U U19A A20G A40U A43U, the yeast fitness turned out to be 0.542.

For U16C G67C, the yeast fitness turned out to be 0.861.

On to C24A C66G, for which the yeast fitness was 0.548.

With G39A A57C, the yeast fitness is 0.663.

With G44C C55U, the yeast fitness was 0.731.

With C11A C33G A43C G68A, the yeast fitness came to 0.61.

As to U19A C31G G38C A40C G56A, the yeast fitness amounted to 0.569.

As to C11U C34G A42C, the yeast fitness was not above 0.5.

In the case of G9A U16G A42C, the yeast fitness stood at 0.955.

Regarding A43G U47A C49A, the yeast fitness turned out to be 0.531.

On to G38C C46G C49G G51C C61U, for which the yeast fitness came to 0.593.

For the variant G6A C33G U47A U64G, the yeast fitness turned out to be 0.558.

As for A40G A42G U59C, the yeast fitness was 0.618.

In the case of A57U C62U C66U, the yeast fitness was 0.613.

As for U13G U28A C30A, the yeast fitness is not above 0.5.

C30U U53A: the yeast fitness turned out to be 0.672.

For U8G A37U G52A A57C C60A, the yeast fitness was not above 0.5.

For A20G A21G, the yeast fitness is 0.986.

With U2G G9C A20G A42C C46G C49U G63A A69C, the yeast fitness was not above 0.5.

In the case of A45U G52C, the yeast fitness was found to be 0.642.

As for C24G C31U G50C C60G G63A, the yeast fitness turned out to be 0.545.

Take G41A C62U: the yeast fitness came out at 0.844.

C4A U13A G50A: the yeast fitness stood at 0.613.

U8A C11A A36G C61G A69G: the yeast fitness was not above 0.5.

As for C24U U26A U28G, the yeast fitness was determined as 0.506.

In the case of G51A U53G G58A, the yeast fitness is not above 0.5.

Turning to U7C A20G A21G, the yeast fitness stood at 0.562.

As to U13C G18C G50C A57U C62U, the yeast fitness was determined as 0.578.

Consider A14C C22A U59C C62A, for which the yeast fitness is not above 0.5.

Consider C5U C22U U26A C55G, for which the yeast fitness was not above 0.5.

In the case of C29A A36U, the yeast fitness was not above 0.5.

On to U19A A40G C55G, for which the yeast fitness is not above 0.5.

For U7C C61G A65C, the yeast fitness was not above 0.5.

Take C30G C31U G56A C62U A69G: the yeast fitness was not above 0.5.

In the case of A20U G38A A57U, the yeast fitness is not above 0.5.

As for U2A C46A G58A, the yeast fitness was 0.622.

On to A15C C33G A42C A45C, for which the yeast fitness is not above 0.5.

Consider C11A C55U G63A, for which the yeast fitness was not above 0.5.

Turning to G44C U54C C66U, the yeast fitness was 0.601.

With U16C A20U C30U G39C A45G A69C, the yeast fitness turned out to be 0.592.

Turning to A15G U26G C30U A40U G52A, the yeast fitness was not above 0.5.

As for A14U C31U C55U G68A, the yeast fitness turned out to be 0.618.

Regarding U16G C30U A65U, the yeast fitness is not above 0.5.

For the variant A15U A21C G23C C55A U64A A65C, the yeast fitness is not above 0.5.

On to G10C C60U C62U A70C, for which the yeast fitness is not above 0.5.

For the variant C34U G52C C55U G58A, the yeast fitness was not above 0.5.

Regarding U7C G39A, the yeast fitness turned out to be 0.913.

For the variant A14G C22U C24G A42C A57G, the yeast fitness was not above 0.5.

Take U2A C27U A36C: the yeast fitness is not above 0.5.

Regarding A36U C46G A69U, the yeast fitness turned out to be 0.538.

C11A G51C C66G: the yeast fitness was found to be 0.713.

With C11A U16C C33U A37C, the yeast fitness is not above 0.5.

Turning to C30U A36C A37G U47C, the yeast fitness was not above 0.5.

A45G C55U C61G A69C: the yeast fitness was not above 0.5.

Take G23A G58C A70C: the yeast fitness is 0.582.

For U3G A21G A57C, the yeast fitness is not above 0.5.

U8G G10C U13G C55G U59A: the yeast fitness was not above 0.5.

For the variant G17A A37C G58A, the yeast fitness was found to be 0.551.

As to U8G A21G C29U U32C, the yeast fitness is not above 0.5.

Take C31U A42C U47G G52C A57U: the yeast fitness was not above 0.5.

With G6C U8C C49A, the yeast fitness is not above 0.5.

Take C29A U35C A45U C60G G63C: the yeast fitness turned out to be 0.538.

With A14G A15C U35C C46A A69U, the yeast fitness is not above 0.5.

Turning to A15U G38C G39A A43C C60G, the yeast fitness is 0.569.

In the case of A45C A57U A65C, the yeast fitness is 0.617.

For C24A U54C, the yeast fitness stood at 0.634.

Take A15G C60U C62U: the yeast fitness stood at 0.64.

Regarding C34A G50C G51A C61G, the yeast fitness was not above 0.5.

For A20U G51C A65G, the yeast fitness was not above 0.5.

C4U G12C C49A U64C: the yeast fitness was not above 0.5.

With U3A G38A A40G A69U, the yeast fitness was not above 0.5.

As to C4A A14G C30G A45G, the yeast fitness was 0.758.

In the case of C22U C30U C33U A45C, the yeast fitness stood at 0.548.

As for C4U A14G A45C, the yeast fitness came to 0.542.

Take U26A G58C A65G: the yeast fitness was 0.611.

Consider U19A G38C C60A, for which the yeast fitness was not above 0.5.

As to A14U A20C U59A C66A, the yeast fitness is not above 0.5.

Consider C22G C49G A69U, for which the yeast fitness is 0.634.

As for C4G C29U, the yeast fitness came to 0.751.

Regarding C31G C55A A57U U59C C60U, the yeast fitness is not above 0.5.

In the case of U3A A43U C66U, the yeast fitness amounted to 0.635.

For the variant C4G C34U, the yeast fitness was 0.624.
